Measured values taken from ChEMBL document CHEMBL1240414, “Synthesis and anticonvulsant activity of new 6-methyl-1-substituted-4,6-diazaspiro[2.4]heptane-5,7-diones” (Eur J Med Chem, 2010).
Activity calls are given as the source filed them.

Key:
Mus musculus [1] = assay: Neurotoxicity in Kunming mouse assessed as minimum motor impairment at 100 mg/kg, ip after 0.5 hrs by rotarod test; type: toxicity, organism-based; set-up: dose 100 mg/kg, route intraperitoneal; details: in vivo
Procedure, shortened: (§1)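 Rotorod neurotoxicity in male Kunming mice (20 ± 2.0 g) given ip doses of 30, 100 or 300 mg/kg as a suspension in 0.5% methylcellulose, one to four mice per dose. Motor impairment was examined at 0.5 h and 4.0 h after injection. Reported as number of animals showing toxicity/number tested.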

Mus musculus [2] = assay: Anticonvulsant activity in Kunming mouse assessed as protection against maximal electroshock-induced seizures at 300 mg/kg, ip after 4 hrs; type: functional, organism-based; set-up: dose 300 mg/kg
Rattus norvegicus [3] = assay: Neurotoxicity in Kunming rat assessed as minimum motor impairment at 30 mg/kg, po after 4 hrs by rotarod test; type: functional, organism-based; set-up: dose 30 mg/kg
Procedure, shortened: (§2)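 Rotorod neurotoxicity in male Kunming rats (250 ± 5.0 g) given 30 mg/kg po, four rats per compound. Motor impairment was assessed at 0.25, 0.5, 1, 2 and 4 h after oral administration.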

Rattus norvegicus [4] = assay: Anticonvulsant activity in Kunming rat assessed as protection against subcutaneous pentylenetetrazole-induced seizures at 30 mg/kg, po after 1 hr; type: functional
Mus musculus [5] = assay: Anticonvulsant activity in Kunming mouse assessed as protection against subcutaneous pentylenetetrazole-induced seizures at 30 mg/kg, ip after 0.5 hrs; type: functional, organism-based; set-up: dose 30 mg/kg
Procedure, shortened: (§3)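 Male Kunming mice (20 ± 2.0 g) received the compound ip as a suspension in 0.5% methylcellulose at 30, 100 or 300 mg/kg, one to four mice per dose. Pentylenetetrazole in 0.9% saline was given sc at 0.5 h and 4.0 h after dosing. Protection meant no threshold seizure (one clonic spasm episode of at least 5 s). Scored as protected/tested.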

Mus musculus [6] = assay: Neurotoxicity in Kunming mouse assessed as minimum motor impairment at 30 mg/kg, ip after 4 hrs by rotarod test; type: toxicity, organism-based; set-up: dose 30 mg/kg, route intraperitoneal; details: in vivo; procedure, shortened: as §1
Rattus norvegicus [7] = assay: Neurotoxicity in Kunming rat assessed as minimum motor impairment at 30 mg/kg, po after 2 hrs by rotarod test; type: functional, organism-based; set-up: dose 30 mg/kg; procedure, shortened: as §2
Mus musculus [8] = assay: Neurotoxicity in Kunming mouse assessed as minimum motor impairment at 300 mg/kg, ip after 0.5 hrs by rotarod test; type: toxicity, organism-based; set-up: dose 300 mg/kg, route intraperitoneal; details: in vivo; procedure, shortened: as §1
Mus musculus [9] = assay: Anticonvulsant activity in Kunming mouse assessed as protection against maximal electroshock-induced seizures at 30 mg/kg, ip after 4 hrs; type: functional, organism-based; set-up: dose 30 mg/kg
Rattus norvegicus [10] = assay: Neurotoxicity in Kunming rat assessed as minimum motor impairment at 30 mg/kg, po after 1 hr by rotarod test; type: functional, organism-based; set-up: dose 30 mg/kg; procedure, shortened: as §2
Mus musculus [11] = assay: Neurotoxicity in Kunming mouse assessed as minimum motor impairment at 300 mg/kg, ip after 4 hrs by rotarod test; type: toxicity, organism-based; set-up: dose 300 mg/kg, route intraperitoneal; details: in vivo; procedure, shortened: as §1
Mus musculus [12] = assay: Anticonvulsant activity in Kunming mouse assessed as protection against maximal electroshock-induced seizures at 100 mg/kg, ip after 0.5 hrs; type: functional, organism-based; set-up: dose 100 mg/kg
Mus musculus [13] = assay: Anticonvulsant activity in Kunming mouse assessed as protection against maximal electroshock-induced seizures at 30 mg/kg, ip after 0.5 hrs; type: functional, organism-based; set-up: dose 30 mg/kg
Mus musculus [14] = assay: Neurotoxicity in Kunming mouse assessed as minimum motor impairment at 30 mg/kg, ip after 0.5 hrs by rotarod test; type: toxicity, organism-based; set-up: dose 30 mg/kg, route intraperitoneal; details: in vivo; procedure, shortened: as §1
Mus musculus [15] = assay: Neurotoxicity in Kunming mouse assessed as minimum motor impairment at 100 mg/kg, ip after 4 hrs by rotarod test; type: toxicity, organism-based; set-up: dose 100 mg/kg, route intraperitoneal; details: in vivo; procedure, shortened: as §1
Mus musculus [16] = assay: Anticonvulsant activity in Kunming mouse assessed as protection against subcutaneous pentylenetetrazole-induced seizures at 100 mg/kg, ip after 4 hrs; type: functional, organism-based; set-up: dose 100 mg/kg; procedure, shortened: as §3
Mus musculus [17] = assay: Anticonvulsant activity in Kunming mouse assessed as protection against subcutaneous pentylenetetrazole-induced seizures at 30 mg/kg, ip after 4 hrs; type: functional, organism-based; set-up: dose 30 mg/kg; procedure, shortened: as §3
Rattus norvegicus [18] = assay: Anticonvulsant activity in Kunming rat assessed as protection against subcutaneous pentylenetetrazole-induced seizures at 30 mg/kg, po after 0.5 hrs; type: functional
Rattus norvegicus [19] = assay: Neurotoxicity in Kunming rat assessed as minimum motor impairment at 30 mg/kg, po after 0.25 hrs by rotarod test; type: toxicity, organism-based; set-up: dose 30 mg/kg, route oral; details: in vivo; procedure, shortened: as §2
Rattus norvegicus [20] = assay: Neurotoxicity in Kunming rat assessed as minimum motor impairment at 30 mg/kg, po after 0.5 hrs by rotarod test; type: functional, organism-based; set-up: dose 30 mg/kg; procedure, shortened: as §2
Mus musculus [21] = assay: Anticonvulsant activity in ip dosed Kunming mouse assessed as protection against subcutaneous pentylenetetrazole-induced seizures; type: functional
Procedure, shortened: (§4)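 Quantitative phase-II study in groups of 10 male Kunming mice. A range of ip doses in 0.5% carboxymethyl cellulose-0.9% saline (0.1 ml) was given until at least three points fell within 10–90% seizure protection (MES or scPTZ) or minimal neurotoxicity. Rotorod toxicity was read 30 min after dosing.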

Rattus norvegicus [22] = assay: Anticonvulsant activity in Kunming rat assessed as protection against maximal electroshock-induced seizures at 30 mg/kg, po after 2 hrs; type: functional
Procedure, shortened: (§5)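 Male Kunming rats (250 ± 5.0 g) were dosed orally at 30 mg/kg, four rats per compound. Seizures were induced by a 150-mA corneal current for 0.2 s at 0.25, 0.5, 1, 2 and 4 h after dosing. Readout was the number of rats out of four protected against hindlimb tonic extension.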

Mus musculus [23] = assay: Anticonvulsant activity in ip dosed Kunming mouse assessed as time peak effect; type: functional
Rattus norvegicus [24] = assay: Anticonvulsant activity in Kunming rat assessed as protection against maximal electroshock-induced seizures at 30 mg/kg, po after 0.5 hrs; type: functional; procedure, shortened: as §5
[25] = Neurotoxicity in ip dosed Kunming mouse assessed as minimum motor impairment by rotarod test; type: toxicity, organism-based; details: in vivo; procedure, shortened: as §4
Mus musculus [26] = assay: Protective index, ratio of TD50 for neurotoxicity in ip dosed Kunming mouse to ED50 for Kunming mouse by MES test; type: functional
Mus musculus [27] = assay: Anticonvulsant activity in Kunming mouse assessed as protection against subcutaneous pentylenetetrazole-induced seizures at 100 mg/kg, ip after 0.5 hrs; type: functional, organism-based; set-up: dose 100 mg/kg; procedure, shortened: as §3
Rattus norvegicus [28] = assay: Anticonvulsant activity in Kunming rat assessed as protection against maximal electroshock-induced seizures at 30 mg/kg, po after 4 hrs; type: functional; procedure, shortened: as §5
Mus musculus [29] = assay: Anticonvulsant activity in Kunming mouse assessed as protection against maximal electroshock-induced seizures at 100 mg/kg, ip after 4 hrs; type: functional, organism-based; set-up: dose 100 mg/kg
Mus musculus [30] = assay: Anticonvulsant activity in ip dosed Kunming mouse assessed as protection against maximal electroshock-induced seizures; type: functional; procedure, shortened: as §4
Mus musculus [31] = assay: Anticonvulsant activity in Kunming mouse assessed as protection against subcutaneous pentylenetetrazole-induced seizures at 300 mg/kg, ip after 0.5 hrs; type: functional, organism-based; set-up: dose 300 mg/kg; procedure, shortened: as §3
Mus musculus [32] = assay: Protective index, ratio of TD50 for neurotoxicity in ip dosed Kunming mouse to ED50 for Kunming mouse by sPTZ test; type: functional
Rattus norvegicus [33] = assay: Anticonvulsant activity in Kunming rat assessed as protection against maximal electroshock-induced seizures at 30 mg/kg, po after 0.25 hrs; type: functional; procedure, shortened: as §5
Rattus norvegicus [34] = assay: Anticonvulsant activity in Kunming rat assessed as protection against maximal electroshock-induced seizures at 30 mg/kg, po after 1 hr; type: functional; procedure, shortened: as §5

For `COc1cccc(C2CC23NC(=O)N(C)C3=O)c1OC` (centres undefined), the Activity (Mus musculus [1]) was “Non-toxic”, the Activity (Mus musculus [2]) was “Active” and the Activity (Rattus norvegicus [3]) was “Not toxic”. For the same molecule, the Activity (Rattus norvegicus [4]) was “inactive”, the Activity (Mus musculus [5]) was “inactive” and the Activity (Mus musculus [6]) was “Non-toxic”. The Activity (Rattus norvegicus [7]) was “Not toxic”, the Activity (Mus musculus [8]) was “Toxic” and the Activity (Mus musculus [9]) was “inactive”. The Activity (Rattus norvegicus [10]) was “Not toxic”, the Activity (Mus musculus [11]) was “Non-toxic” and the Activity (Mus musculus [12]) was “Active”. The Activity (Mus musculus [13]) was “Active”, the Activity (Mus musculus [14]) was “Non-toxic” and the Activity (Mus musculus [15]) was “Non-toxic”. The Activity (Mus musculus [16]) was “inactive”, the Activity (Mus musculus [17]) was “inactive” and the Activity (Rattus norvegicus [18]) was 25%. The Activity (Rattus norvegicus [19]) was “Non-toxic” and the Activity (Rattus norvegicus [20]) was “Not toxic”.
In the case of `CN1C(=O)NC2(CC2c2ccc(S(C)(=O)=O)cc2)C1=O` (centres undefined), the ED50 (Mus musculus [21]) is reported as 427 mg/kg, the Activity (Mus musculus [1]) is reported as “Non-toxic” and the Activity (Mus musculus [2]) is reported as “Active”. For the same molecule, the Activity (Rattus norvegicus [3]) was “Not toxic”, the Activity (Rattus norvegicus [4]) was 25% and the Activity (Mus musculus [5]) was “Active”. For the same molecule, the Activity (Mus musculus [6]) was “Non-toxic”, the Activity (Rattus norvegicus [7]) was “Not toxic” and the Activity (Rattus norvegicus [22]) was 75%. For the same molecule, the Time (Mus musculus [23]) was 0.5 h, the Activity (Rattus norvegicus [10]) was “Not toxic” and the Activity (Rattus norvegicus [24]) was 50%. For the same molecule, the Activity (Mus musculus [11]) was “Non-toxic”, the TD50 [25] was 310 mg/kg and the PI (Mus musculus [26]) was 24.8. For the same molecule, the Activity (Mus musculus [13]) was “Active”, the Activity (Mus musculus [27]) was “Active” and the Activity (Mus musculus [14]) was “Non-toxic”. The Activity (Mus musculus [15]) was “Non-toxic”, the Activity (Rattus norvegicus [28]) was 75% and the Activity (Mus musculus [17]) was “inactive”. For the same molecule, the Activity (Mus musculus [29]) was “Active”, the Activity (Rattus norvegicus [19]) was “Non-toxic” and the ED50 (Mus musculus [30]) was 12.5 mg/kg. For the same molecule, the Activity (Mus musculus [31]) was “Active”, the PI (Mus musculus [32]) was 0.73 and the Activity (Rattus norvegicus [33]) was “inactive”. For the same molecule, the Activity (Rattus norvegicus [34]) was 50% and the Activity (Rattus norvegicus [20]) was “Not toxic”.
